From ChEMBL document CHEMBL3244267, “Antineoplastic properties of arylsulfonylhdrazones of 3-formylpyridazine 2-oxide and 4-formylpyrimidine 3-oxide” (J Med Chem, 1978)
Activity calls are given as the source filed them. No cut-off for these calls is given here.

Key:
Sarcoma-180 [1] = test: Antitumor activity against mouse Sarcoma 180 cells allografted in CD-1 mouse assessed as mouse survival at 40 mg/kg, ip qd for 6 consecutive days starting 24 hrs post implantation measured after 50 days relative to control; format: functional; details: Sarcoma-180, ip, route intraperitoneal
How it was run: (§1)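 Female CD-1 mice carrying Sarcoma 180 ascites cells from 7-day donor tumors. Given intraperitoneal doses daily for six consecutive days beginning 24 h after implantation; groups of 10 mice, 5 for some. Read-out is the percentage of mice in each group alive more than 50 days.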

Sarcoma-180 [2] = test: Antitumor activity against mouse Sarcoma 180 cells allografted in CD-1 mouse assessed as mouse survival at 60 mg/kg, ip qd for 6 consecutive days starting 24 hrs post implantation measured after 50 days relative to control; format: functional; details: Sarcoma-180, ip, route intraperitoneal; how it was run: as §1
Sarcoma-180 [3] = test: Antitumor activity against mouse Sarcoma 180 cells allografted in CD-1 mouse assessed as mouse survival at 80 mg/kg, ip qd for 6 consecutive days starting 24 hrs post implantation measured after 50 days relative to control; format: functional; details: Sarcoma-180, ip, route intraperitoneal; how it was run: as §1
Sarcoma-180 [4] = test: Antitumor activity against mouse Sarcoma 180 cells allografted in CD-1 mouse assessed as increase in average survival time at 40 mg/kg, ip qd for 6 consecutive days starting 24 hrs post implantation measured relative to control; format: functional; details: route intraperitoneal
How it was run: (§2)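 Sarcoma 180 ascites cells propagated in female CD-1 mice; implanted from donors carrying 7-day tumors. Dosed intraperitoneally once daily for six days starting 24 h post-implant; 10 mice per group, 5 for some groups. %T/C = average survival time (treated/control) × 100; mice surviving more than 50 days counted as 50 days. Body-weight change over the therapy period also recorded.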

Sarcoma-180 [5] = test: Antitumor activity against mouse Sarcoma 180 cells allografted in CD-1 mouse assessed as increase in average survival time at 60 mg/kg, ip qd for 6 consecutive days starting 24 hrs post implantation measured relative to control; format: functional; details: route intraperitoneal; how it was run: as §2
Sarcoma-180 [6] = test: Antitumor activity against mouse Sarcoma 180 cells allografted in CD-1 mouse assessed as increase in average survival time at 80 mg/kg, ip qd for 6 consecutive days starting 24 hrs post implantation measured relative to control; format: functional; details: route intraperitoneal; how it was run: as §2
Mus musculus [7] = test: Toxicity in mouse Sarcoma 180 cells allografted CD-1 mouse assessed as change in body weight at 40 mg/kg, ip qd for 6 consecutive days starting 24 hrs post implantation (reference value: +13.5 %); format: organism-based; set-up: dose 40 mg/kg, route intraperitoneal; details: in vivo
Mus musculus [8] = test: Toxicity in mouse Sarcoma 180 cells allografted CD-1 mouse assessed as change in body weight at 60 mg/kg, ip qd for 6 consecutive days starting 24 hrs post implantation (reference value: +13.5 %); format: organism-based; set-up: dose 60 mg/kg, route intraperitoneal; details: in vivo
Mus musculus [9] = test: Toxicity in mouse Sarcoma 180 cells allografted CD-1 mouse assessed as change in body weight at 80 mg/kg, ip qd for 6 consecutive days starting 24 hrs post implantation (reference value: +13.5 %); format: organism-based; set-up: dose 80 mg/kg, route intraperitoneal; details: in vivo
L1210 [10] = test: Antitumor activity against mouse L1210 cells allografted in […] mouse assessed as increase in average survival time at 60 to 100 mg/kg, ip qd for 6 consecutive days starting 24 hrs post implantation relative to control
Sarcoma-180 [11] = test: Antitumor activity against mouse Sarcoma 180 cells allografted in CD-1 mouse assessed as increase in average survival time at 80 mg/kg, ip qd for 6 consecutive days starting 24 hrs post implantation measured relative to control
L1210 [12] = test: Antitumor activity against mouse L1210 cells allografted in CDF-1 mouse assessed as increase in average survival time at 60 to 100 mg/kg, ip qd for 6 consecutive days starting 24 hrs post implantation relative to control; details: dose mg/kg 60-100; route intraperitoneal

SMILES	survival at 40 mg/kg (Sarcoma-180 [1]) [%]	survival at 60 mg/kg (Sarcoma-180 [2]) [%]	survival at 80 mg/kg (Sarcoma-180 [3]) [%]	T/C (Sarcoma-180 [4]) [%]	T/C (Sarcoma-180 [5]) [%]	T/C (Sarcoma-180 [6]) [%]	Activity (Mus musculus [7]) [%]	Activity (Mus musculus [8]) [%]	Activity (Mus musculus [9]) [%]	Activity (L1210 [10])	Activity (Sarcoma-180 [11])	T/C (L1210 [12]) [%]
COc1ccc(S(=O)(=O)N/N=C/c2ccnc[n+]2[O-])cc1	0	0	0	96	100	94	20.3	10.8	13.9	inactive	inactive	
O=S(=O)(N/N=C/c1cccc[n+]1[O-])c1ccccc1	20			235			-2.6					126
O=S(=O)(N/N=C/c1ccnc[n+]1[O-])c1ccccc1	0	0	0	89	97	112	16.3	11.2	9.6	inactive	inactive	
Cc1ccc(S(=O)(=O)N/N=C/c2ccnc[n+]2[O-])cc1	0	0	0	115	100	103	19.6	16.5	15.2	inactive	inactive	
COc1ccc(S(=O)(=O)N/N=C/c2cccn[n+]2[O-])cc1	10	20	0	231	218	193	-1.6	-3.2	-4.3	inactive		
Cc1ccc(S(=O)(=O)N/N=C/c2cccc[n+]2[O-])cc1												170
COc1ccc(S(=O)(=O)N/N=C/c2cccc[n+]2[O-])cc1												234
O=S(=O)(N/N=C/c1cccn[n+]1[O-])c1ccccc1	10	10	40	194	230	274	-2.9	-3.8	-3.5	inactive		
Cc1ccc(S(=O)(=O)N/N=C/c2cccn[n+]2[O-])cc1	10	20	60	164	254	315	-0.2	-3.2	-4.9	inactive		
